Activity calls are given as the source filed them. No cut-off for these calls is given here.
Legend:
[1] = biological target: 5-hydroxytryptamine receptor 1D (Homo sapiens, UniProt P28221); assay: Displacement of [3H]LSD from human 5-HT1D receptor expressed in HEK cell membranes after 1.5 hrs by microbeta scintillation counting method
Method in brief: (§1)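 Radioligand binding performed by the NIMH Psychoactive Drug Screening Program. Crude membranes from cells expressing recombinant receptor, with [3H]LSD, in 50 mM Tris-HCl, 10 mM MgCl2, 1 mM EDTA, pH 7.4. Eleven test concentrations. Incubated 1.5 h at room temperature, protected from light. Filtered onto PEI-soaked GF/B filters, then scintillation counting. IC50 converted to Ki; at least three experiments in triplicate.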

[2] = biological target: T1, 5-hydroxytryptamine receptor 7 (Homo sapiens, UniProt P34969); assay: Agonist activity at tTA containing TCS cleavage site-fused 5-HT7 receptor (unknown origin) expressed in tTA-dependent luciferase reporter/TEV-fused beta-arrestin2 expressing HTLA cells assessed as induction of beta-arrestin2 recruitment after 22 hrs by Tango assay relative to 5-HT; format: functional, cell-based
Method in brief: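 HTLA cells (HEK293 stably expressing tTA-dependent luciferase reporter and β-arrestin2-TEV) transiently transfected with 5-HT7R-TCS-tTA. Plated in 1% dialysed FBS medium for 6 h, then given test compounds at 0.01 nM-100 μM final, about 22 h. Antagonist mode adds 1 μM 5-HT. BrightGlo luminescence read. Normalised to 5-HT (100%) and vehicle (0%). Three experiments, at least triplicate.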

[3] = biological target: 5-hydroxytryptamine receptor 1B (Homo sapiens, UniProt P28222); assay: Displacement of [3H]LSD from human 5-HT1B receptor expressed in HEK cell membranes after 1.5 hrs by microbeta scintillation counting method; method in brief: as §1
[4] = biological target: T1, 5-hydroxytryptamine receptor 7
[5] = biological target: T2, 5-hydroxytryptamine receptor 3A (Homo sapiens, UniProt P46098); assay: Displacement of [3H]LSD from human 5-HT3 receptor expressed in HEK cell membranes after 1.5 hrs by microbeta scintillation counting method; method in brief: as §1
T2 sequence (P46098 whole entry): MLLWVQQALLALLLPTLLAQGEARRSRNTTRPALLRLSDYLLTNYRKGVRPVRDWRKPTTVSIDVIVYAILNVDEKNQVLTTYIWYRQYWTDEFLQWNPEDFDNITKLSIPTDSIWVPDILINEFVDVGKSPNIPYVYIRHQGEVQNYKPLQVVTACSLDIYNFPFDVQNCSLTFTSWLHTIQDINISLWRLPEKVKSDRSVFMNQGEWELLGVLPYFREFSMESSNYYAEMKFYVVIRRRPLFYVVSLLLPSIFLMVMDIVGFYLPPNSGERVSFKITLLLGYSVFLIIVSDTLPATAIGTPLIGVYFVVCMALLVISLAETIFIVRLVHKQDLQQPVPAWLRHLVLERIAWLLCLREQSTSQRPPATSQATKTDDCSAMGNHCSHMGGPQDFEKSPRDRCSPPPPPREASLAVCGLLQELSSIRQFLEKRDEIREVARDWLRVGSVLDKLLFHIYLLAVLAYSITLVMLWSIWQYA

[6] = biological target: T1, 5-hydroxytryptamine receptor 7; assay: Antagonist activity at human 5-HT7 receptor expressed in HEK293 cells assessed as inhibition of Gs protein-mediated cAMP accumulation by luminescence-based assay relative to SB269970; format: functional, cell-based
Method in brief: (§2)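 HEK293 cells transiently transfected by calcium phosphate with human 5-HT7R and GloSensor-22F cAMP biosensor. After 5-6 h recovery, loaded with GloSensor reagent in HBSS/20 mM HEPES, pH 7.4. Test compounds at 0.01 nM-100 μM final; antagonist mode uses 5-HT stimulation. Luminescence read. Data normalised to 5-HT or SB269970 (100%) and vehicle (0%). Three experiments, at least triplicate.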

[7] = biological target: 5-hydroxytryptamine receptor 6 (Homo sapiens, UniProt P50406); assay: Displacement of [3H]LSD from human 5-HT6 receptor expressed in HEK cell membranes after 1.5 hrs by microbeta scintillation counting method; method in brief: as §1
[8] = biological target: 5-hydroxytryptamine receptor 1E (Homo sapiens, UniProt P28566); assay: Displacement of [3H]LSD from human 5-HT1E receptor expressed in HEK cell membranes after 1.5 hrs by microbeta scintillation counting method; method in brief: as §1
[9] = biological target: T1, 5-hydroxytryptamine receptor 7; assay: Antagonist activity at tTA containing TCS cleavage site-fused 5-HT7 receptor (unknown origin) expressed in tTA-dependent luciferase reporter/TEV-fused beta-arrestin2 expressing HTLA cells assessed as inhibition of 5-HT-induced beta-arrestin2 recruitment after 22 hrs by Tango assay; format: functional, cell-based
[10] = biological target: 5-hydroxytryptamine receptor 2A (Homo sapiens, UniProt P28223); assay: Displacement of [3H]LSD from human 5-HT2A receptor expressed in HEK cell membranes after 1.5 hrs by microbeta scintillation counting method; method in brief: as §1
Homo sapiens [11] = organism: Homo sapiens; assay: Selectivity index, ratio of Ki for human 5-HT2C receptor to Ki for human 5-HT7 receptor
Method in brief: (§3)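 Selectivity index taken as Ki at the other 5-HT receptor subtype divided by Ki at 5-HT7R, each from [3H]LSD membrane binding run by the NIMH PDSP. Ki values are means of at least three experiments in triplicate.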

[12] = biological target: T1, 5-hydroxytryptamine receptor 7; assay: Inverse agonist activity at human 5-HT7 receptor expressed in HEK293 cells assessed as decrease in Gs protein-mediated cAMP accumulation by luminescence-based assay; format: functional, cell-based; method in brief: as §2
Homo sapiens [13] = organism: Homo sapiens; assay: Selectivity index, ratio of Ki for human 5-HT3 receptor to Ki for human 5-HT7 receptor; method in brief: as §3
Homo sapiens [14] = organism: Homo sapiens; assay: Selectivity index, ratio of Ki for human 5-HT6 receptor to Ki for human 5-HT7 receptor; method in brief: as §3
Homo sapiens [15] = organism: Homo sapiens; assay: Selectivity index, ratio of Ki for human 5-HT2B receptor to Ki for human 5-HT7 receptor; method in brief: as §3
[16] = biological target: 5-hydroxytryptamine receptor 5A (Homo sapiens, UniProt P47898); assay: Displacement of [3H]LSD from human 5-HT5A receptor expressed in HEK cell membranes after 1.5 hrs by microbeta scintillation counting method; method in brief: as §1
[17] = biological target: T3, 5-hydroxytryptamine receptor 1A (Homo sapiens, UniProt P08908); assay: Displacement of [3H]LSD from human 5-HT1A receptor expressed in HEK cell membranes after 1.5 hrs by microbeta scintillation counting method; method in brief: as §1
T3 sequence (P08908 whole entry): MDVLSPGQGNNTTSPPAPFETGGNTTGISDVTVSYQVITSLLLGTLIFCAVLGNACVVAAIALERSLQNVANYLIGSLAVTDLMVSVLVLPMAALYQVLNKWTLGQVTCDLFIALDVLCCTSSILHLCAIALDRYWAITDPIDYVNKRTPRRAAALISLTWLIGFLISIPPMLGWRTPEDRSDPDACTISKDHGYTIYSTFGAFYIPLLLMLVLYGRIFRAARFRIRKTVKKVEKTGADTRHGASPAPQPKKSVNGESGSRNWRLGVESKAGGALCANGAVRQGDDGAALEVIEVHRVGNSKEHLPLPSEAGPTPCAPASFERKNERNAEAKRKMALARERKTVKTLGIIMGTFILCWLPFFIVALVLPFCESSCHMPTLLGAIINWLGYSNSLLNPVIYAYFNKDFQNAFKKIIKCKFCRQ

[18] = biological target: 5-hydroxytryptamine receptor 2B (Homo sapiens, UniProt P41595); assay: Displacement of [3H]LSD from human 5-HT2B receptor expressed in HEK cell membranes after 1.5 hrs by microbeta scintillation counting method
[19] = biological target: T1, 5-hydroxytryptamine receptor 7; remark: listed apart in the source
[20] = biological target: T4, 5-hydroxytryptamine receptor 2C (Homo sapiens, UniProt P28335); assay: Displacement of [3H]LSD from human 5-HT2C receptor expressed in HEK cell membranes after 1.5 hrs by microbeta scintillation counting method; method in brief: as §1
T4 sequence (P28335 whole entry): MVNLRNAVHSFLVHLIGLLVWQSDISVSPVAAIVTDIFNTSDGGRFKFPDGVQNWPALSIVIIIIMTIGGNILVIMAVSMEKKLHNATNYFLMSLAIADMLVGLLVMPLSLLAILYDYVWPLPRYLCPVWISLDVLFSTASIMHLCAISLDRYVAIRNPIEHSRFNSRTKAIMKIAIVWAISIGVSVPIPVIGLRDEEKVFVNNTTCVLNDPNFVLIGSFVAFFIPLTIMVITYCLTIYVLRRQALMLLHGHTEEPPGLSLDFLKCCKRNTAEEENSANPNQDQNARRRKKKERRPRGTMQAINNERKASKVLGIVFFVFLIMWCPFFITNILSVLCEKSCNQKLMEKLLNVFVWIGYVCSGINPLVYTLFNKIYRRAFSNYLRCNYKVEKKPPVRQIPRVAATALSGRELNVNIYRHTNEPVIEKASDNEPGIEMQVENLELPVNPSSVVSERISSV

[21] = biological target: 5-hydroxytryptamine receptor 4 (Homo sapiens, UniProt Q13639); assay: Displacement of [3H]LSD from human 5-HT4 receptor expressed in HEK cell membranes after 1.5 hrs by microbeta scintillation counting method; method in brief: as §1
Homo sapiens [22] = organism: Homo sapiens; assay: Selectivity index, ratio of Ki for human 5-HT2A receptor to Ki for human 5-HT7 receptor; method in brief: as §3
Homo sapiens [23] = organism: Homo sapiens; assay: Selectivity index, ratio of Ki for human 5-HT5A receptor to Ki for human 5-HT7 receptor; method in brief: as §3
Homo sapiens [24] = organism: Homo sapiens; assay: Selectivity index, ratio of Ki for human 5-HT1E receptor to Ki for human 5-HT7 receptor; method in brief: as §3
Homo sapiens [25] = organism: Homo sapiens; assay: Selectivity index, ratio of Ki for human 5-HT1D receptor to Ki for human 5-HT7 receptor; method in brief: as §3
[26] = biological target: T1, 5-hydroxytryptamine receptor 7; assay: Displacement of [3H]LSD from human 5-HT7 receptor expressed in HEK cell membranes after 1.5 hrs by microbeta scintillation counting method
[27] = biological target: T1, 5-hydroxytryptamine receptor 7; assay: Displacement of [3H]LSD from human 5-HT7 receptor expressed in HEK cell membranes at 10 uM after 1.5 hrs by microbeta scintillation counting method
Method in brief: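 [3H]LSD binding to recombinant 5-HT7R membranes in Tris-HCl/MgCl2/EDTA buffer, pH 7.4, 1.5 h at room temperature, filtration and scintillation counting. Percent inhibition at a single 10 μM test concentration.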

Mus musculus [28] = assay: Sleep promoting activity in C57B1/6J mouse assessed as duration of total non-rapid eye movement sleep time at 30 mg/kg, ip measured over 8 hrs by electroencephalogram method (reference value: 252 +/- 22.7 mins); format: functional
Method in brief: (§4)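 Adult male C57Bl/6J mice, 10 weeks old, with parietal EEG screw electrodes implanted under ketamine. EEG and EMG recorded for 8 h from 9 AM, starting one day before dosing as baseline. On test day, 30 mg/kg i.p. at the start of the light phase, with EEG/EMG recorded for 8 h and scored in 2-h bins. n = 6-9 per group; mean ± SEM versus vehicle.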

Mus musculus [29] = assay: Sleep promoting activity in C57B1/6J mouse assessed as decrease in total rapid eye movement sleep time at 30 mg/kg, ip measured over 8 hrs by electroencephalogram method; format: functional; parameters: scale not given: the % may be the effect or the level left; method in brief: as §4

Sequence of 5-hydroxytryptamine receptor 5A (P47898 whole entry): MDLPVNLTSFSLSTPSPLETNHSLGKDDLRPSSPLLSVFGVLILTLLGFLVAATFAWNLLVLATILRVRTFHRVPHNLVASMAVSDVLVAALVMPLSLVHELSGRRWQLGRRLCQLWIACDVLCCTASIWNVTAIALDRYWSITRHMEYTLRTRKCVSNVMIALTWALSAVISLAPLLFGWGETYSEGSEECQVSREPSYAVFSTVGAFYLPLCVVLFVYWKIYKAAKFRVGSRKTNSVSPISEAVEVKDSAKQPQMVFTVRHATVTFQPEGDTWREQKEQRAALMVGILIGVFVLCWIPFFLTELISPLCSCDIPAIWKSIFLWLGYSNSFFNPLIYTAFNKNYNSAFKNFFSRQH
Sequence of 5-hydroxytryptamine receptor 2B (P41595 whole entry): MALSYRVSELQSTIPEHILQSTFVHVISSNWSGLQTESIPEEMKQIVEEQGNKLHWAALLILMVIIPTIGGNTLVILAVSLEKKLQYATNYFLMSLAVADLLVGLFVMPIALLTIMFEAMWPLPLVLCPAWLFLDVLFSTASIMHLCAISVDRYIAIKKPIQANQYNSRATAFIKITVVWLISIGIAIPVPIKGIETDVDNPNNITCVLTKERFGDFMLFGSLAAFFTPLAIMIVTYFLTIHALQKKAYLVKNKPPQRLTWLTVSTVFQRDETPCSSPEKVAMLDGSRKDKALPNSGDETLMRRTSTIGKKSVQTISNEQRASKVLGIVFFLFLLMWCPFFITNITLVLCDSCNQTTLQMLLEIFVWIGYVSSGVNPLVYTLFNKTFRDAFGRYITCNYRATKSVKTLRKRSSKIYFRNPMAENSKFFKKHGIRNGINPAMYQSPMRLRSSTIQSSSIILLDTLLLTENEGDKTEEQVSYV
Sequence of 5-hydroxytryptamine receptor 6 (P50406 whole entry): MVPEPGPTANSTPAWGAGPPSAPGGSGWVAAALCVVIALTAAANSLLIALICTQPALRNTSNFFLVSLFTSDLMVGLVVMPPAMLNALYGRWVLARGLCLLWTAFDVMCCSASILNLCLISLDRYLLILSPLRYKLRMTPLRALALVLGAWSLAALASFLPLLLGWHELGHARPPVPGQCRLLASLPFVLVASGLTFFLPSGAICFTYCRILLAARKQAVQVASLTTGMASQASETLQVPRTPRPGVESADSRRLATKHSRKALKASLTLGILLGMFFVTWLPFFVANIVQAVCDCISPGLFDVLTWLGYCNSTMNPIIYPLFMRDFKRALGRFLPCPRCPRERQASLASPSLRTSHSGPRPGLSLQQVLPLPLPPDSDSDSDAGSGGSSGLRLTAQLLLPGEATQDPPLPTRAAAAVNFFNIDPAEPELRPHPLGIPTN
Sequence of 5-hydroxytryptamine receptor 4 (Q13639 whole entry): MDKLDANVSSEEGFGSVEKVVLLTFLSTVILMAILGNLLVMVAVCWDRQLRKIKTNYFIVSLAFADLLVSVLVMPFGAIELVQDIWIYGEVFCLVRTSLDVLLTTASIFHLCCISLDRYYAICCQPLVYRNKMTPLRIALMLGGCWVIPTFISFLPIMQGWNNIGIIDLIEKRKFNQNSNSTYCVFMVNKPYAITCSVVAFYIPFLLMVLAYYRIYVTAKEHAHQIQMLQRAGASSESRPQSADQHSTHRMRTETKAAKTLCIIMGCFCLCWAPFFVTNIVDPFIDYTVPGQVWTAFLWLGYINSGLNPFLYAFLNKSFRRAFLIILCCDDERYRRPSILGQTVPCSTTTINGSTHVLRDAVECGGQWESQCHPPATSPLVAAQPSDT
T1 sequence (P34969 whole entry, the tested form may be a part): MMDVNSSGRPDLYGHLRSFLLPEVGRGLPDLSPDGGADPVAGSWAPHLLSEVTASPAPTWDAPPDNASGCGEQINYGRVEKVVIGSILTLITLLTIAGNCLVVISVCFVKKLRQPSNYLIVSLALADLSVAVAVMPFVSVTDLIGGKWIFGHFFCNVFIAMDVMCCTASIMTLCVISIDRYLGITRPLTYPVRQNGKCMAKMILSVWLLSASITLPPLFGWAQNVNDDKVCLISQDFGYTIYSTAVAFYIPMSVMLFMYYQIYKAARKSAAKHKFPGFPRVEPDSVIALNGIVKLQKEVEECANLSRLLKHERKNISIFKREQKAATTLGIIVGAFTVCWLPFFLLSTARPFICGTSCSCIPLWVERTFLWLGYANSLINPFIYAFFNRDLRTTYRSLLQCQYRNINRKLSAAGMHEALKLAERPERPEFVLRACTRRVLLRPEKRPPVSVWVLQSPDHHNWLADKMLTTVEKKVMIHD
Sequence of 5-hydroxytryptamine receptor 1E (P28566 whole entry, the tested form may be a part): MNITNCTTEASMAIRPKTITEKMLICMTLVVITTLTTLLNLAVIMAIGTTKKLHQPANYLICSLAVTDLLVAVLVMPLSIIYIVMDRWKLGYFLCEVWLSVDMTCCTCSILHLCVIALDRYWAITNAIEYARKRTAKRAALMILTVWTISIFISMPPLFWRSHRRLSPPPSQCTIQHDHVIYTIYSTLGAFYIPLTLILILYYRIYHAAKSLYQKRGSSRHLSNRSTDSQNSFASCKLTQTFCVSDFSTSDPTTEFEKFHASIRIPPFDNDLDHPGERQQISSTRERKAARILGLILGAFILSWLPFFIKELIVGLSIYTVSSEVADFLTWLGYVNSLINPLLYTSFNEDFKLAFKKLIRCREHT
Sequence of 5-hydroxytryptamine receptor 1D (P28221 whole entry): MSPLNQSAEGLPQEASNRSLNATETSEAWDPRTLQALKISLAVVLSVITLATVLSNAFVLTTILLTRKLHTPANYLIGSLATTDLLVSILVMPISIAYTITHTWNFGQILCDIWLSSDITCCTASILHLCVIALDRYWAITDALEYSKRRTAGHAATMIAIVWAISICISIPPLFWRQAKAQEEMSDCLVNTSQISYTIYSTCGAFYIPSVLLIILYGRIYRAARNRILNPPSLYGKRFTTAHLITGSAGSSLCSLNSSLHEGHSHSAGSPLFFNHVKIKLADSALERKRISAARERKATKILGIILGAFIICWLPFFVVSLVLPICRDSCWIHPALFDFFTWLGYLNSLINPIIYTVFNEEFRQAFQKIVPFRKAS
Sequence of 5-hydroxytryptamine receptor 1B (P28222 whole entry): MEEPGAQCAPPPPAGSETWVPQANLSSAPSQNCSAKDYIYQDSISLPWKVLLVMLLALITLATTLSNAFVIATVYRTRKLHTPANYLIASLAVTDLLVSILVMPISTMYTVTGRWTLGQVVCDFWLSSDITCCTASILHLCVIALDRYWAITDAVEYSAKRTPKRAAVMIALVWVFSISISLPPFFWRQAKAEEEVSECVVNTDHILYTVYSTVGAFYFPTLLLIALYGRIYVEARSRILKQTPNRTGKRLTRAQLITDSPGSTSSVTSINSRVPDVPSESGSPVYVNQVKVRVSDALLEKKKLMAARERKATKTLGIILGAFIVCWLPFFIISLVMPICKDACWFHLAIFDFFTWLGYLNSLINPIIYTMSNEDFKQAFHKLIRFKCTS
Sequence of 5-hydroxytryptamine receptor 2A (P28223 whole entry): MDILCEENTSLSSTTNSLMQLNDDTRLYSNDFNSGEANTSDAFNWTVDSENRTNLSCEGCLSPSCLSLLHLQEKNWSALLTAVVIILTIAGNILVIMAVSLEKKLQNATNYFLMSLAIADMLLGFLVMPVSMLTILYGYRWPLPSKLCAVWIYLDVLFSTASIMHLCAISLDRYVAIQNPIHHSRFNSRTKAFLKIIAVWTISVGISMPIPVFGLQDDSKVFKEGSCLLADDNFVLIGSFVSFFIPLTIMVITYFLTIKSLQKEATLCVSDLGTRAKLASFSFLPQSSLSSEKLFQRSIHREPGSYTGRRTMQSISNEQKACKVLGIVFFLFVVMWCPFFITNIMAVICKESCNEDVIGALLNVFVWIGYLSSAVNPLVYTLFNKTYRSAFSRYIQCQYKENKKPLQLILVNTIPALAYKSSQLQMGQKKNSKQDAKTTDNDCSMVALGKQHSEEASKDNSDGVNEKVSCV

Ki [1] [nM]	Emax [2] [%]	Ki [3] [nM]	IC50 [4] [nM]	Ki [5] [nM]	Imax [6] [%]	Ki [7] [nM]	Ki [8] [nM]	inhibition [9]	Ki [10] [nM]	Ratio Ki (Homo sapiens [11])	Activity [12]	Ratio Ki (Homo sapiens [15])	Ki [16] [nM]	Ki [17] [nM]	Ki [18] [nM]	EC50 [19] [nM]	Ki [20] [nM]	Ki [21] [nM]	Ratio Ki (Homo sapiens [22])	SMILES	also measured
> 10000	47.1	> 10000	3970	303	94.9	360	> 10000	inactive	399	15.7	Active	3.5	> 10000	> 10000	247	113	1100	> 10000	5.7	Clc1ccc(-c2noc3c2CCNCC3)cc1	Ratio Ki (Homo sapiens [13]): 4.3; Ratio Ki (Homo sapiens [14]): 5.1
> 10000	38.2	> 10000	2460	703	98	> 10000	> 10000	inactive	471	14.8	Active	9.5	1230	> 10000	505	135	785	> 10000	8.9	Fc1ccc(-c2noc3c2CCNCC3)cc1	Ratio Ki (Homo sapiens [13]): 13.3; Ratio Ki (Homo sapiens [23]): 23.2
165	50.9	> 10000	2560	> 10000	97.4	109	890	inactive	159	6.3	Active	2.3	> 10000	> 10000	106	165	296	> 10000	3.4	Cc1ccc(-c2n[nH]c3c2CCNCC3)cc1	Ratio Ki (Homo sapiens [14]): 2.3; Ratio Ki (Homo sapiens [24]): 18.9; Ratio Ki (Homo sapiens [25]): 3.5
–	–	–	–	–	–	–	–	–	–	–	–	–	–	–	–	–	–	–	–	Cc1ccccc1-c1noc2c1CCNCC2	Ki [26]: > 10000 nM; inhibition [27]: < 50%
–	< 20	–	–	–	–	–	–	–	–	–	Active	–	–	–	–	–	–	–	–	CC1CCN(CC[C@H]2CCCN2S(=O)(=O)c2cccc(O)c2)CC1	Time (Mus musculus [28]): 252 min; Activity (Mus musculus [29]): 37.1%

— ChEMBL document CHEMBL4196105, “Discovery of β-Arrestin Biased Ligands of 5-HT7R” (J Med Chem, 2018)
